According to ChEMBL document CHEMBL4480370, “Synthesis and preliminary evaluation of the anti-cancer activity on A549 lung cancer cells of a series of unsaturated disulfides” (2019):
The source made the active and inactive calls. The rule behind the calls is not given here.

Tests used:
A549 [1] = assay: Cytotoxicity against human A549 cells assessed as reduction in cell viability at 500 uM after 24 hrs by CellTiter-Glo luminescent assay; type: functional, cell-based
Method in brief: (§1)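 A549 cells kept in RPMI 1640 with 10% fetal bovine serum and 100 units per ml penicillin–streptomycin. Each molecule was applied at 50, 100, 250 and 500 μM, with viability read at 24 or 48 h by CellTiter-Glo luminescence. Values are expressed relative to untreated control (C), as the mean of three repeats with relative standard deviation.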

A549 [2] = assay: Cytotoxicity against human A549 cells assessed as reduction in cell viability after 24 hrs by CellTiter-Glo luminescent assay; type: functional, cell-based; method in brief: as §1
A549 [3] = assay: Cytotoxicity against human A549 cells assessed as reduction in cell viability at 50 to 500 uM by CellTiter-Glo luminescent assay; type: functional, cell-based; conditions: TDE = time-dependent effect; method in brief: as §1
A549 [4] = assay: Cytotoxicity against human A549 cells assessed as reduction in cell viability at 50 uM after 48 hrs by CellTiter-Glo luminescent assay relative to control; type: functional; method in brief: as §1
A549 [5] = assay: Cytotoxicity against human A549 cells assessed as reduction in cell viability at 500 uM after 48 hrs by CellTiter-Glo luminescent assay relative to control; type: functional; method in brief: as §1
A549 [6] = assay: Cytotoxicity against human A549 cells assessed as reduction in cell viability at 50 to 500 uM after 24 hrs by CellTiter-Glo luminescent assay; type: functional, cell-based; method in brief: as §1
A549 [7] = assay: Cytotoxicity against human A549 cells assessed as reduction in cell viability after 48 hrs by CellTiter-Glo luminescent assay; type: functional, cell-based; method in brief: as §1
A549 [8] = assay: Cytotoxicity against human A549 cells assessed as reduction in cell viability at 250 uM after 48 hrs by CellTiter-Glo luminescent assay; type: functional, cell-based; method in brief: as §1
A549 [9] = assay: Cytotoxicity against human A549 cells assessed as reduction in cell viability at 100 to 250 uM after 48 hrs by CellTiter-Glo luminescent assay; type: functional, cell-based; method in brief: as §1

| SMILES | Activity (A549 [1]) | Activity (A549 [2]) | Activity (A549 [3]) | Activity (A549 [4]) [%] | Activity (A549 [5]) [%] | other results |
| --- | --- | --- | --- | --- | --- | --- |
| CCCC=CCSSCC=CCCC (mixture of isomers) | Active |  |  |  |  |  |
| C=CCSSCC=C [DIALLYLDISULFIDE] |  | Dose-dependent effect | Tde | 54 | 65 |  |
| C=CCCCCSSCCCCC=C |  |  |  |  |  | Activity (A549 [6]): inactive |
| CCC/C=C/CSSC/C=C/CCC | Active |  |  |  |  |  |
| C=CCCSSCCC=C |  | Dose-dependent effect | Tde | 68 | 100 | Activity (A549 [7]): Dose-dependent effect; Activity (A549 [8]): Active |
| C/C=C/CSSC/C=C/C |  | Dose-dependent effect | Tde | 70 | 84 | Activity (A549 [9]): Active |
